Source: PMC5766692 (Journal of Ginseng Research, 2017)

Assays:
[1] = assay type: in vivo, Sprague Dawley rats; settings: rat plasma, oral WG, RG, FG extracts and free ginsenosides; for Time of first peak of the plasma concentration-time curve / Time of second peak of the plasma concentration-time curve: bimodal curve
Summary of the method: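 Male Sprague Dawley rats (240–260 g), fasted 12 h with water allowed, 5 per group. Dosed orally with 70% ethanol ginseng decoctions or a water mixture of pure ginsenosides (25, 86, 45, 42 mg/kg). Retro-orbital blood taken 0.083–36 h; plasma acetonitrile-precipitated with digoxin IS, dried, redissolved in methanol. Analysed by C18 UPLC-MS/MS in positive ion mode; profiles mean ± SD.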

[2] = assay type: in vivo, Sprague Dawley rats; settings: rats, 30 min after oral RG, WG, FG extracts and free ginsenosides; heart, liver, spleen, lungs, kidneys, brain, muscle, testes
[3] = Stability of the analytes in rat plasma under different conditions; assay type: in vitro ADME; settings: for Freeze–thaw stability, accuracy (mean ± SD): three freeze (−80°C)-thaw (room temperature) cycles; for Long-term stability, accuracy (mean ± SD): −80°C for 1 mo
Summary of the method: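 Rat plasma QC samples (low, medium, high) run in five replicates by UPLC-MS/MS with digoxin IS. Long-term: stored at −80°C for 1 mo. Freeze–thaw: three cycles of −80°C freezing and room-temperature thawing. Post-preparative: extracted QC samples held in the autosampler at 15°C for 24 h. Precision […] taken as relative standard deviation of QC concentrations.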

[4] = Stability of the analytes in rat tissue homogenates under different conditions; assay type: in vitro ADME; settings: for Short-term stability, accuracy (mean ± SD) / Freeze–thaw stability, accuracy (mean ± SD) / Long-term stability, accuracy (mean ± SD): tissue; for Freeze–thaw stability, accuracy (mean ± SD): three freeze (−80°C)-thaw (room temperature) cycles; for Long-term stability, accuracy (mean ± SD): −80°C for 1 mo
Summary of the method: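 Tissues rinsed in pH 7.4 sodium phosphate buffer, 0.5 g homogenised in 1 mL saline, then acetonitrile and digoxin IS added. Supernatant dried and redissolved in methanol for UPLC-MS/MS. QC tissue samples run in five replicates after storage at −80°C for 1 mo. Brain QC samples also put through three −80°C/room-temperature freeze–thaw cycles.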

[5] = mouse; higher than free ginsenoside Re; cited from earlier work

CC(C)=CCC[C@](C)(O[C@@H]1O[C@H](CO)[C@@H](O)[C@H](O)[C@H]1O)[C@H]1CC[C@]2(C)[C@@H]1[C@H](O)C[C@@H]1[C@@]3(C)CC[C@H](O[C@@H]4O[C@H](CO)[C@@H](O)[C@H](O)[C@H]4O[C@@H]4O[C@H](CO)[C@@H](O)[C@H](O)[C@H]4O)C(C)(C)[C@@H]3CC[C@]12C [Rd]
Time of first peak of the plasma concentration-time curve [1]: 15 to 30 min | Time of second peak of the plasma concentration-time curve [1]: 8 to 12 h | Tissue distribution (main tissues) [2]: mainly distributed in the kidneys | Short-term stability, accuracy (mean ± SD) ([3]; plasma, spiked 0.1 μg/mL): 92.3 ± 4.3% | Freeze–thaw stability, accuracy (mean ± SD) ([3]; plasma, spiked 0.1 μg/mL): 92.5 ± 7.7% | Long-term stability, accuracy (mean ± SD) ([3]; plasma, spiked 0.1 μg/mL): 93.6 ± 8.5% | Short-term stability, accuracy (mean ± SD) ([3]; plasma, spiked 1.0 μg/mL): 94.6 ± 5.2% | Freeze–thaw stability, accuracy (mean ± SD) ([3]; plasma, spiked 1.0 μg/mL): 106.5 ± 6.5% | Long-term stability, accuracy (mean ± SD) ([3]; plasma, spiked 1.0 μg/mL): 102.3 ± 9.6% | Short-term stability, accuracy (mean ± SD) ([3]; plasma, spiked 2.0 μg/mL): 105.3 ± 6.0% | Freeze–thaw stability, accuracy (mean ± SD) ([3]; plasma, spiked 2.0 μg/mL): 104.3 ± 8.6% | Long-term stability, accuracy (mean ± SD) ([3]; plasma, spiked 2.0 μg/mL): 102.5 ± 2.3% | Stability in rat plasma during sample extraction and storage [3]: stable | Stability in the various tissue homogenates during sample extraction and storage [4]: stable | Short-term stability, accuracy (mean ± SD) ([4]; spiked 0.2 μg/mL): 107.2 ± 7.3% | Freeze–thaw stability, accuracy (mean ± SD) ([4]; spiked 0.2 μg/mL): 96.5 ± 8.4% | Long-term stability, accuracy (mean ± SD) ([4]; spiked 0.2 μg/mL): 95.5 ± 5.6% | Short-term stability, accuracy (mean ± SD) ([4]; spiked 0.5 μg/mL): 106.4 ± 8.5% | Freeze–thaw stability, accuracy (mean ± SD) ([4]; spiked 0.5 μg/mL): 95.7 ± 9.5% | Long-term stability, accuracy (mean ± SD) ([4]; spiked 0.5 μg/mL): 92.0 ± 9.4% | Short-term stability, accuracy (mean ± SD) ([4]; spiked 1.0 μg/mL): 93.8 ± 5.1% | Freeze–thaw stability, accuracy (mean ± SD) ([4]; spiked 1.0 μg/mL): 99.6 ± 3.4% | Long-term stability, accuracy (mean ± SD) ([4]; spiked 1.0 μg/mL): 94.4 ± 7.0%

CC(C)=CCC[C@](C)(O[C@@H]1O[C@H](CO[C@@H]2O[C@H](CO)[C@@H](O)[C@H](O)[C@H]2O)[C@@H](O)[C@H](O)[C@H]1O)[C@H]1CC[C@]2(C)[C@@H]1[C@H](O)C[C@@H]1[C@@]3(C)CC[C@H](O[C@@H]4O[C@H](CO)[C@@H](O)[C@H](O)[C@H]4O[C@@H]4O[C@H](CO)[C@@H](O)[C@H](O)[C@H]4O)C(C)(C)[C@@H]3CC[C@]12C [Rb1]
Time of the single peak of the plasma concentration-time curve [1]: 8 to 10 h | Tissue distribution (main tissues) [2]: mainly distributed in the heart | Short-term stability, accuracy (mean ± SD) ([3]; plasma, spiked 2.0 μg/mL): 91.3 ± 5.3% | Freeze–thaw stability, accuracy (mean ± SD) ([3]; plasma, spiked 2.0 μg/mL): 96.2 ± 8.5% | Long-term stability, accuracy (mean ± SD) ([3]; plasma, spiked 2.0 μg/mL): 95.6 ± 7.7% | Short-term stability, accuracy (mean ± SD) ([3]; plasma, spiked 5.0 μg/mL): 91.5 ± 6.8% | Freeze–thaw stability, accuracy (mean ± SD) ([3]; plasma, spiked 5.0 μg/mL): 103.3 ± 6.0% | Long-term stability, accuracy (mean ± SD) ([3]; plasma, spiked 5.0 μg/mL): 106.6 ± 6.8% | Short-term stability, accuracy (mean ± SD) ([3]; plasma, spiked 10 μg/mL): 94.4 ± 7.9% | Post-preparative stability, accuracy (mean ± SD) ([3]; plasma, spiked 10 μg/mL, extracted samples in automatic sampler at 15°C for 24 h): 94.5 ± 8.0% | Freeze–thaw stability, accuracy (mean ± SD) ([3]; plasma, spiked 10 μg/mL): 98.5 ± 8.2% | Long-term stability, accuracy (mean ± SD) ([3]; plasma, spiked 10 μg/mL): 93.9 ± 8.5% | Stability in rat plasma during sample extraction and storage [3]: stable | Stability in the various tissue homogenates during sample extraction and storage [4]: stable | Short-term stability, accuracy (mean ± SD) ([4]; spiked 0.2 μg/mL): 102.4 ± 5.1% | Freeze–thaw stability, accuracy (mean ± SD) ([4]; spiked 0.2 μg/mL): 108.5 ± 6.0% | Long-term stability, accuracy (mean ± SD) ([4]; spiked 0.2 μg/mL): 104.5 ± 8.6% | Short-term stability, accuracy (mean ± SD) ([4]; spiked 0.5 μg/mL): 101.1 ± 7.0% | Freeze–thaw stability, accuracy (mean ± SD) ([4]; spiked 0.5 μg/mL): 109.2 ± 8.1% | Long-term stability, accuracy (mean ± SD) ([4]; spiked 0.5 μg/mL): 108.1 ± 6.7% | Short-term stability, accuracy (mean ± SD) ([4]; spiked 1.0 μg/mL): 105.0 ± 5.1% | Freeze–thaw stability, accuracy (mean ± SD) ([4]; spiked 1.0 μg/mL): 103.7 ± 7.0% | Long-term stability, accuracy (mean ± SD) ([4]; spiked 1.0 μg/mL): 101.0 ± 8.7%

CC(C)=CCC[C@](C)(O[C@@H]1O[C@H](CO)[C@@H](O)[C@H](O)[C@H]1O)[C@H]1CC[C@]2(C)[C@@H]1[C@H](O)C[C@@H]1[C@@]3(C)CC[C@H](O)C(C)(C)[C@@H]3[C@@H](O[C@@H]3O[C@H](CO)[C@@H](O)[C@H](O)[C@H]3O[C@@H]3O[C@@H](C)[C@H](O)[C@@H](O)[C@H]3O)C[C@]12C [Re]
Time of first peak of the plasma concentration-time curve [1]: 15 to 30 min | Time of second peak of the plasma concentration-time curve [1]: 8 to 12 h | Tissue distribution (main tissues) [2]: mainly distributed in the heart and lungs | Short-term stability, accuracy (mean ± SD) ([3]; plasma, spiked 0.1 μg/mL): 102.5 ± 9.0% | Freeze–thaw stability, accuracy (mean ± SD) ([3]; plasma, spiked 0.1 μg/mL): 93.3 ± 6.2% | Long-term stability, accuracy (mean ± SD) ([3]; plasma, spiked 0.1 μg/mL): 96.6 ± 4.1% | Short-term stability, accuracy (mean ± SD) ([3]; plasma, spiked 0.5 μg/mL): 94.4 ± 4.4% | Freeze–thaw stability, accuracy (mean ± SD) ([3]; plasma, spiked 0.5 μg/mL): 97.5 ± 7.0% | Long-term stability, accuracy (mean ± SD) ([3]; plasma, spiked 0.5 μg/mL): 98.7 ± 5.0% | Short-term stability, accuracy (mean ± SD) ([3]; plasma, spiked 1.0 μg/mL): 97.6 ± 3.5% | Freeze–thaw stability, accuracy (mean ± SD) ([3]; plasma, spiked 1.0 μg/mL): 99.0 ± 7.4% | Long-term stability, accuracy (mean ± SD) ([3]; plasma, spiked 1.0 μg/mL): 92.2 ± 7.4% | Stability in rat plasma during sample extraction and storage [3]: stable | Stability in the various tissue homogenates during sample extraction and storage [4]: stable | Short-term stability, accuracy (mean ± SD) ([4]; spiked 0.01 μg/mL): 92.2 ± 8.7% | Freeze–thaw stability, accuracy (mean ± SD) ([4]; spiked 0.01 μg/mL): 92.7 ± 8.0% | Long-term stability, accuracy (mean ± SD) ([4]; spiked 0.01 μg/mL): 93.2 ± 5.8% | Short-term stability, accuracy (mean ± SD) ([4]; spiked 0.05 μg/mL): 96.6 ± 2.8% | Freeze–thaw stability, accuracy (mean ± SD) ([4]; spiked 0.05 μg/mL): 103.5 ± 5.5% | Long-term stability, accuracy (mean ± SD) ([4]; spiked 0.05 μg/mL): 105.5 ± 9.4% | Short-term stability, accuracy (mean ± SD) ([4]; spiked 0.2 μg/mL): 92.4 ± 4.8% | Freeze–thaw stability, accuracy (mean ± SD) ([4]; spiked 0.2 μg/mL): 100.7 ± 7.4% | Long-term stability, accuracy (mean ± SD) ([4]; spiked 0.2 μg/mL): 103.8 ± 6.5% | Absorption of ginsenoside Re from ginseng berry extract [5]: 0.33–0.75%

CC(C)=CCC[C@](C)(O[C@@H]1O[C@H](CO)[C@@H](O)[C@H](O)[C@H]1O)[C@H]1CC[C@]2(C)[C@@H]1[C@H](O)C[C@@H]1[C@@]3(C)CC[C@H](O)C(C)(C)[C@@H]3[C@@H](O[C@@H]3O[C@H](CO)[C@@H](O)[C@H](O)[C@H]3O)C[C@]12C [Rg1]
Time of first peak of the plasma concentration-time curve [1]: 15 to 30 min | Time of second peak of the plasma concentration-time curve [1]: 8 to 12 h | Tissue distribution (main tissues) [2]: extensively distributed in the heart, lungs, and kidneys | Short-term stability, accuracy (mean ± SD) ([3]; plasma, spiked 0.5 μg/mL): 102.0 ± 6.4% | Freeze–thaw stability, accuracy (mean ± SD) ([3]; plasma, spiked 0.5 μg/mL): 106.1 ± 3.4% | Long-term stability, accuracy (mean ± SD) ([3]; plasma, spiked 0.5 μg/mL): 103.7 ± 8.0% | Short-term stability, accuracy (mean ± SD) ([3]; plasma, spiked 1.0 μg/mL): 93.2 ± 7.0% | Freeze–thaw stability, accuracy (mean ± SD) ([3]; plasma, spiked 1.0 μg/mL): 107.0 ± 8.2% | Long-term stability, accuracy (mean ± SD) ([3]; plasma, spiked 1.0 μg/mL): 103.1 ± 9.4% | Short-term stability, accuracy (mean ± SD) ([3]; plasma, spiked 2.0 μg/mL): 92.1 ± 8.6% | Freeze–thaw stability, accuracy (mean ± SD) ([3]; plasma, spiked 2.0 μg/mL): 94.3 ± 4.0% | Long-term stability, accuracy (mean ± SD) ([3]; plasma, spiked 2.0 μg/mL): 94.6 ± 5.6% | Stability in rat plasma during sample extraction and storage [3]: stable | Stability in the various tissue homogenates during sample extraction and storage [4]: stable | Short-term stability, accuracy (mean ± SD) ([4]; spiked 0.01 μg/mL): 92.2 ± 2.3% | Freeze–thaw stability, accuracy (mean ± SD) ([4]; spiked 0.01 μg/mL): 100.2 ± 3.6% | Long-term stability, accuracy (mean ± SD) ([4]; spiked 0.01 μg/mL): 101.9 ± 5.3% | Short-term stability, accuracy (mean ± SD) ([4]; spiked 0.05 μg/mL): 102.5 ± 3.1% | Freeze–thaw stability, accuracy (mean ± SD) ([4]; spiked 0.05 μg/mL): 93.5 ± 9.1% | Long-term stability, accuracy (mean ± SD) ([4]; spiked 0.05 μg/mL): 94.7 ± 7.4% | Short-term stability, accuracy (mean ± SD) ([4]; spiked 0.2 μg/mL): 92.3 ± 6.6% | Freeze–thaw stability, accuracy (mean ± SD) ([4]; spiked 0.2 μg/mL): 95.3 ± 6.6% | Long-term stability, accuracy (mean ± SD) ([4]; spiked 0.2 μg/mL): 92.3 ± 7.5%
